The results in this text go back to paper PMC11252475 (Acta Pharmaceutica Sinica. B, 2024).

Assay [1] concerns the target NaV1.5 (Homo sapiens, UniProt Q14524). Kind of assay: Cell membrane chromatography. Format: binding. The note with it: capacity factor k′; reflects potential cardiac toxicity; k′ < 0 labeled as 0.
Assay [2] concerns rats. Put plainly: Cutaneous trunci pinprick model. The class given is in vivo, rat. The note with it: 62.3 mmol/L. The gist of the method: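 Male SD rats under 1%–3% isoflurane had about 6 cm × 6 cm of back shaved, swabbed with alcohol and split into four areas. Test compound (62.3 mmol/L) was given by s.c. infiltration. Pinprick scored 1 for no response and 0 for response. Duration ran from onset to expiration, expressed as mean-score MPE. Effective block was ≥50% MPE; complete block was 100% MPE.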

Assay [3] deals with rats. Kind of assay: Sciatic nerve block model. The class given is in vivo, rat. The note with it: 62.3 mmol/L near sciatic nerve; for motor block duration: extensor postural thrust; for duration of effective sensory blockade: hotplate test. In outline: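 Test compound (62.3 mmol/L) was injected near the sciatic nerve. Hind limbs were tested every 30 min until back to pre-test baseline. Sensory: paw withdrawal latency on a 55 °C hotplate, timed by stopwatch. Motor: extensor postural thrust in grams on a digital balance. Recovery was 50% of baseline.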

Molecules are shown by their SMILES.

Sequence of NaV1.5 (Q14524 whole entry): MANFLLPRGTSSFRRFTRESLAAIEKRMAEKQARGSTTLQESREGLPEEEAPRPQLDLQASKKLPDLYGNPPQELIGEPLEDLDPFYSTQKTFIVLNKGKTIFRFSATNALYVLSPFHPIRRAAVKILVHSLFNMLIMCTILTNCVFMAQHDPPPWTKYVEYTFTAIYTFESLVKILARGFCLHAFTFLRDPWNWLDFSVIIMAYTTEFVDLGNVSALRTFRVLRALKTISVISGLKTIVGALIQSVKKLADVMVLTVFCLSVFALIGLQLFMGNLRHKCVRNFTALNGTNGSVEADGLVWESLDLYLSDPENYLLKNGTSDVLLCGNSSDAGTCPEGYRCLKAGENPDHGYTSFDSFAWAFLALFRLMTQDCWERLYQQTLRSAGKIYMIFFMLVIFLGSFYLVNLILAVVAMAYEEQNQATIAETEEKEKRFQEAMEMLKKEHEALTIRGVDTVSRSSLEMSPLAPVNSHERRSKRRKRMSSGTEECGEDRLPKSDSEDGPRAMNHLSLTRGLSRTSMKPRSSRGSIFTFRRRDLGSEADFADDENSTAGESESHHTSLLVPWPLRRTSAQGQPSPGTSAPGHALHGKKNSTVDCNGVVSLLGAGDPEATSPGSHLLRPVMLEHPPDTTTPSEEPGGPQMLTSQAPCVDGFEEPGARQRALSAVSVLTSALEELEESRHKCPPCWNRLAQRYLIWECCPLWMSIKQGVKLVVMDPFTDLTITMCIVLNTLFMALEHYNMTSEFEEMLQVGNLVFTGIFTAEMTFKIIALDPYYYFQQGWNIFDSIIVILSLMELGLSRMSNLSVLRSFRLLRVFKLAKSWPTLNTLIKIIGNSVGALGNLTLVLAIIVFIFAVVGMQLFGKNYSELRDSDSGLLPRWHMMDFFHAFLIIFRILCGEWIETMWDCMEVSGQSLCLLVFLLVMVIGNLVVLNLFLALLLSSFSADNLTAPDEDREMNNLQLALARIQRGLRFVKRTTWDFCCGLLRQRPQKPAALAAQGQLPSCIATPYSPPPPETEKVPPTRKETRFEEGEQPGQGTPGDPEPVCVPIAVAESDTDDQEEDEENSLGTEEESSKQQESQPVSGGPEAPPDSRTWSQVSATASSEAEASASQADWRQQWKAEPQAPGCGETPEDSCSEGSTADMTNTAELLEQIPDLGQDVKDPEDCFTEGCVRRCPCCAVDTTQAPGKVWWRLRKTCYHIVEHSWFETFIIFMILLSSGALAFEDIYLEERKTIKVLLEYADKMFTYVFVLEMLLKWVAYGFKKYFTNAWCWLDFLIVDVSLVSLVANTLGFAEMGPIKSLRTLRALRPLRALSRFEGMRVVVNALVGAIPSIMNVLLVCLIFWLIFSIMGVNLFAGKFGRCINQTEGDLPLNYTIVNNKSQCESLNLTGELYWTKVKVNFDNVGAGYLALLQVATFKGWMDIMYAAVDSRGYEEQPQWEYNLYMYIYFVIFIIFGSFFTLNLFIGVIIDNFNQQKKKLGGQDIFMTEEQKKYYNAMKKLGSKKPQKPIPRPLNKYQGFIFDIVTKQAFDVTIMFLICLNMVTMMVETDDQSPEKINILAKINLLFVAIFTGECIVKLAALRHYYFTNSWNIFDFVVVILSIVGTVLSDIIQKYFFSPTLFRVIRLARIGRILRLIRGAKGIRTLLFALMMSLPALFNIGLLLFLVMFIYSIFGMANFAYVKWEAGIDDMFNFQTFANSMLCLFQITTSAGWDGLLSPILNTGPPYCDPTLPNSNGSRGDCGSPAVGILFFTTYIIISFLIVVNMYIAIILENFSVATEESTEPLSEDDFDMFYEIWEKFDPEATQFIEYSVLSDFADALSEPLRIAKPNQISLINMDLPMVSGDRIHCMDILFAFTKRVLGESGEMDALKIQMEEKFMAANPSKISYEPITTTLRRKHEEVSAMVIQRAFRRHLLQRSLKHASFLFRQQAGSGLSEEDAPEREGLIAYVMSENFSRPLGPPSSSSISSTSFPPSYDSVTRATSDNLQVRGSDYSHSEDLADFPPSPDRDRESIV

Turning to `COC(=O)c1scc(C)c1NC(=O)C(C)N1CCNCC1` (stereo not shown) [AT-1, methyl 4-methyl-3-(2-(piperazin-1-yl)propanamido)thiophene-2-carboxylate], in assay [1], the “k′ NaV1.5” value amounted to 80.8. The subcutaneous infiltration duration in assay [2] came out at 240 min.
As for `COC(=O)c1scc(C)c1NC(=O)C(C)N1CCN(C)C(C)C1` (stereo not shown) [AT-2, Methyl 3-(2-(3,4-dimethylpiperazin-1-yl)propanamido)-4-methylthiophene-2-carboxylate], the “k′ NaV1.5” value in assay [1] is 92.
Still for that read-out and setting: to `COC(=O)c1scc(C)c1NC(=O)C(C)N1CCCCC1` (stereo not shown) [AT-3, Methyl 4-methyl-3-(2-(piperidin-1-yl)propanamido)thiophene-2-carboxylate] belongs 1.1; to `COC(=O)c1scc(C)c1NC(=O)C(C)N1CC(C)CC(C)C1` (stereo not shown) [AT-4, Methyl 3-(2-(3,5-dimethylpiperidin-1-yl)propanamido)-4-methylthiophene-2-carboxylate], 71.2.
For `COC(=O)c1scc(C)c1NC(=O)C(C)N1CCOCC1` (stereo not shown) [AT-5, Methyl 4-methyl-3-(2-morpholinopropanamido)thiophene-2-carboxylate], the “k′ NaV1.5” value in assay [1] was 18.4.
The same measure, in the same setting: under `COC(=O)c1scc(C)c1NC(=O)C(C)N1CCOCC1C` (stereo not shown) [AT-6, Methyl 4-methyl-3-(2-(3-methylmorpholino)propanamido)thiophene-2-carboxylate] stands 28; under `COC(=O)c1scc(C)c1NC(=O)C(C)N1C(C)COCC1C` (stereo not shown) [AT-7, Methyl 3-(2-(3,5-dimethylmorpholino)propanamido)-4-methylthiophene-2-carboxylate], 24; under `COC(=O)c1scc(C)c1NC(=O)C(C)N1CC(C)OC(C)(C)C1` (stereo not shown) [AT-8, Methyl 4-methyl-3-(2-(2,2,6-trimethylmorpholino)propanamido)thiophene-2-carboxylate], 36.8.
The same measure, in the same setting: under `COC(=O)c1scc(C)c1NC(=O)C(C)N1CCSCC1` (stereo not shown) [AT-9, Methyl 4-methyl-3-(2-thiomorpholinopropanamido)thiophene-2-carboxylate] stands 48.6; under `COC(=O)c1scc(C)c1NC(=O)C(C)N1CCS(=O)(=O)CC1` (stereo not shown) [AT-10, Methyl 3-(2-(1,1-dioxidothiomorpholino)propanamido)-4-methylthiophene-2-carboxylate], 0.
Regarding `COC(=O)c1scc(C)c1NC(=O)C(C)N1CCN(C)CC1` (stereo not shown) [AT-11, Methyl 4-methyl-3-(2-(4-methylpiperazin-1-yl)propanamido)thiophene-2-carboxylate], in assay [1], the “k′ NaV1.5” value is recorded as 8. Besides, the subcutaneous infiltration duration in assay [2] is 260 min.
In the case of `CCN1CCN(C(C)C(=O)Nc2c(C)csc2C(=O)OC)CC1` (stereo not shown) [AT-12, Methyl 3-(2-(4-ethylpiperazin-1-yl)propanamido)-4-methylthiophene-2-carboxylate], the “k′ NaV1.5” value in assay [1] stood at 1.2.
With `COC(=O)c1scc(C)c1NC(=O)C(C)N1CCN(CC2CC2)CC1` (stereo not shown) [AT-14, Methyl 3-(2-(4-(cyclopropylmethyl)piperazin-1-yl)propanamido)-4-methylthiophene-2-carboxylate], in assay [1], the “k′ NaV1.5” value was determined as 22.
Take `COC(=O)c1scc(C)c1NC(=O)C(C)N1CCN(C(C)(C)C)CC1` (stereo not shown) [AT-15, Methyl 3-(2-(4-(tert-butyl)piperazin-1-yl)propanamido)-4-methylthiophene-2-carboxylate]: the “k′ NaV1.5” value in assay [1] is recorded as 116.4. This compound also returned a subcutaneous infiltration duration in assay [2] of 205 min. Further, in assay [3], the motor block duration amounted to 210 min and the “duration of effective sensory blockade” value is reported as 190 min.
`CCCN1CCN(C(C)C(=O)Nc2c(C)csc2C(=O)OC)CC1` (stereo not shown) [AT-16, Methyl 4-methyl-3-(2-(4-propylpiperazin-1-yl)propanamido)thiophene-2-carboxylate]: the “k′ NaV1.5” value in assay [1] came to 42.4.
Still for that read-out and setting: under `COC(=O)c1scc(C)c1NC(=O)C(C)N1CCN(c2ccccc2)CC1` (stereo not shown) [AT-18, Methyl 4-methyl-3-(2-(4-phenylpiperazin-1-yl)propanamido)thiophene-2-carboxylate] stands 57.8; under `COC(=O)c1scc(C)c1NC(=O)C(C)N1CCN(CCO)CC1` (stereo not shown) [AT-19, Methyl 3-(2-(4-(2-hydroxyethyl)piperazin-1-yl)propanamido)-4-methylthiophene-2-carboxylate], 92.
Still for that read-out and setting: to `COCCN1CCN(C(C)C(=O)Nc2c(C)csc2C(=O)OC)CC1` (stereo not shown) [AT-20, Methyl 3-(2-(4-(2-methoxyethyl)piperazin-1-yl)propanamido)-4-methylthiophene-2-carboxylate] belongs 92.
For the compound `COC(=O)c1scc(C)c1NC(=O)CN1CCN(C(C)C)CC1` [AT-21, Methyl 3-(2-(4-isopropylpiperazin-1-yl)acetamido)-4-methylthiophene-2-carboxylate], the “k′ NaV1.5” value in assay [1] was found to be 5.8. For the same compound, in assay [2], the “subcutaneous infiltration effect compared with AT” value is reported as “fewer effects than AT”.
Regarding `CCC(C(=O)Nc1c(C)csc1C(=O)OC)N1CCN(C(C)C)CC1` (stereo not shown) [AT-22, Methyl 3-(2-(4-isopropylpiperazin-1-yl)butanamido)-4-methylthiophene-2-carboxylate], the “k′ NaV1.5” value in assay [1] is 21.4. In assay [2], this compound gave a subcutaneous infiltration duration of 260 min. For the same compound, in assay [3], the motor block duration is 240 min and the “duration of effective sensory blockade” value was 220 min.
On to `COCCN(CCOC)C(C)C(=O)Nc1c(C)csc1C(=O)OC` (stereo not shown) [AT-23, Methyl 3-(2-(bis(2-methoxyethyl)amino)propanamido)-4-methylthiophene-2-carboxylate], for which the “k′ NaV1.5” value in assay [1] came to 43.6.
Still for that read-out and setting: to `CCN(CCO)C(C)C(=O)Nc1c(C)csc1C(=O)OC` (stereo not shown) [AT-24, Methyl 3-(2-(ethyl(2-hydroxyethyl)amino)propanamido)-4-methylthiophene-2-carboxylate] belongs 27.6; to `COC(=O)c1scc(C)c1NC(=O)C(C)N(CCO)CCO` (stereo not shown) [AT-25, Methyl 3-(2-(bis(2-hydroxyethyl)amino)propanamido)-4-methylthiophene-2-carboxylate], 12.1.
On the same count and under the same terms, to `COC(=O)c1scc(C)c1NC(=O)C(C)NCCN1CCOCC1` (stereo not shown) [AT-26, Methyl 4-methyl-3-(2-((2-morpholinoethyl)amino)propanamido)thiophene-2-carboxylate] belongs 72.4; to `CCCNC(C)C(=O)Nc1c(C)csc1C(=O)OCC` (stereo not shown) [AT-27, Ethyl 4-methyl-3-(2-(propylamino)propanamido)thiophene-2-carboxylate], 0.6; to `CCCNC(C)C(=O)Nc1c(C)csc1C(=O)OCCC` (stereo not shown) [AT-28, Propyl 4-methyl-3-(2-(propylamino)propanamido)thiophene-2-carboxylate], 38.
The same measure, in the same setting: under `CCCCOC(=O)c1scc(C)c1NC(=O)C(C)NCCC` (stereo not shown) [AT-29, Butyl 4-methyl-3-(2-(propylamino)propanamido)thiophene-2-carboxylate] stands 35; under `CCCNC(C)C(=O)Nc1c(C)csc1C(=O)OCC(C)C` (stereo not shown) [AT-30, Isobutyl 4-methyl-3-(2-(propylamino)propanamido)thiophene-2-carboxylate], 105.4.
